# Results reported in PubChem BioAssay.
# Active and inactive are the calls of the source.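 How the source made its calls, unless noted: active means inhibition of the reporter signal at or above 50%; inactive means inhibition below 50%.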 Where a SMILES comes first, the peptide text is derived from it. The star is where a group is joined. Boc = CC(C)(C)OC(=O)*
# Columns and labels:
# [1] = inhibitors of TNFa-induced NFkB p65 translocation, primary screen, imaging, HUVEC, MLSMR starter and 10KST1 sets (AID 438;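 active means inhibition above 20% together with a positive visual image hit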;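 further: compound added about 3h40 before a 20 min TNFalpha stimulation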;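 on inhibition: signal is the nuclear over cytoplasmic p65 intensity ratio per well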); settings: HUVEC TNFa-induced p65 nuclear translocation; cell count: measured here: nuclei count (cytotoxicity indicator), at 2.08 µM; inhibition: at 2 µM, stronger effect = higher value, 0% TNFa-plus-vehicle, 100% no-TNFa wells
# [2] = inhibitors of mutant huntingtin aggregation, primary screen, imaging, exon1htt(103Q)mCFP cells, high-content imaging (AID 483;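 active means visual image review flags a hit and inhibition of aggregation exceeds 20%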;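 further: compound exposure lasted 3 days before fixation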;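 on nuclei count: percent of the per-plate median nuclei count of sample wells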); settings: exon1htt(103Q)mCFP cell line, aggregate imaging, at 2 µM; inhibition of aggregation: stronger effect = higher value; nuclei count: measured here: cell count, toxicity
# [3] = inhibitors of E-selectin induction by TNFa, primary screen, imaging, HUVEC, immunofluorescence, MLSMR starter and 10KST1 sets (AID 487;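 active means visually confirmed hit in the image check and inhibition above 20%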;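 on inhibition: signal is fraction of cell area covered by stained E-selectin grains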;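 on nuclei count: 100% = median nuclei count of all wells on the same plate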); settings: HUVEC TNFalpha-induced E-selectin immunofluorescence imaging, at 2 µM; inhibition: stronger effect = higher value; nuclei count: measured here: cell number, toxicity
# [4] = molecular target: Voltage-gated potassium channel subunit beta-2 (Rattus norvegicus) (UniProt P62483); experiment: KvBeta enzyme negative modulators, primary screen, biochemical, NADPH fluorescence (AID 622;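 active means fluorescence slope higher than the sample average by over 3 SD, cut at about -0.22 in these data, passing the limit was not always enough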;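 further: slope of raw intensity against log time taken from 70 to 1610 s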); settings: recombinant KvBeta, 4-cyanobenzaldehyde reduction, at 10 µM, stronger effect = higher value
# Sequence of Voltage-gated potassium channel subunit beta-2 (Rattus norvegicus) (P62483 whole entry, looked up): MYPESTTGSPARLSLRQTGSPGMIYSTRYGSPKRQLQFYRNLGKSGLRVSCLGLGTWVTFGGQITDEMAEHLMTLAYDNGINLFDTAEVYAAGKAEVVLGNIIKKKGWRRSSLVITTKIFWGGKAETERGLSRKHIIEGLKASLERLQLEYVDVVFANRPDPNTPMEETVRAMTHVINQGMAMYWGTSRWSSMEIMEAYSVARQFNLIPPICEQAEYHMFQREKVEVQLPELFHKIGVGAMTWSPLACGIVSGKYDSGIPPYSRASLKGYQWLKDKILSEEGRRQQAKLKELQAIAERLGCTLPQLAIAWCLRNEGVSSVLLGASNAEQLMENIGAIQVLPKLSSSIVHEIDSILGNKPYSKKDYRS
# [5] = molecular target: Voltage-gated potassium channel subunit beta-2 (Rattus norvegicus) (UniProt P62483); experiment: KvBeta positive modulators, primary screen, biochemical, NADPH fluorescence (AID 623;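 active means NADPH fluorescence slope more negative than the mean of all samples by about 3 SD, 99.7% confidence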;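 further: fluorescence intensity change per second fitted from 20 to 320 s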); settings: Recombinant KvBeta, NADPH fluorescence decrease slope, 10 min; at 10 µM; stronger effect = lower value
# [6] = molecular target: Muscarinic acetylcholine receptor M4 (Homo sapiens) (UniProt P08173); experiment: compounds altering M4/GIRK thallium flux, either direction, primary screen, M4 allosteric agonist project, cell-based, HEK293 M4/GIRK, BTC-AM (AID 625;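 active means fluorescence slope after compound addition differing from the mean of all tested samples at 99.7% confidence, mostly higher but some lower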;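 further: thallium influx through GIRK channels coupled to M4 in HEK293 cells with BTC-AM dye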); settings: at 10 µM, actives lie on both sides
# Sequence of Muscarinic acetylcholine receptor M4 (Homo sapiens) (P08173 whole entry, looked up): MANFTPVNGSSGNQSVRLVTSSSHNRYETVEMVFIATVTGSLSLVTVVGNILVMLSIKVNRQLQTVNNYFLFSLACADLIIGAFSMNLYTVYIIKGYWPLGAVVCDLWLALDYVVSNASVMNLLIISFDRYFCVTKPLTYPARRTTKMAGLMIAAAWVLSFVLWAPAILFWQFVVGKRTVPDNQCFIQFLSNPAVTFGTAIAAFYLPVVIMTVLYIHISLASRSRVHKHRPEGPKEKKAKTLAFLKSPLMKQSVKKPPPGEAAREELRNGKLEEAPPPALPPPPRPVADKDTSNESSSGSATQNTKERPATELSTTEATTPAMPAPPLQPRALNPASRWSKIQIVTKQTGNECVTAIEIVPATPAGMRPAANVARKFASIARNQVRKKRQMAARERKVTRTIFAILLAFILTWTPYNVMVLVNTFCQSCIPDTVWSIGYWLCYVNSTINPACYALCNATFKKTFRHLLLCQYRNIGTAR
# Summary of the method: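 assay system = HEK293 cells with M4 receptor and GIRK channels | medium = pH 7.3 thallium assay buffer | doses = 10 µM final, single point | timing = cells overnight at 37 °C, BTC-AM loading 1 h, reads 2 min total | signal = BTC-AM fluorescence, 1 Hz kinetic reads | read-out = post-addition slope, 15–24 s, of baseline-normalized fluorescence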
# [7] = inhibitors of Sendai virus-induced IRF3 signaling, primary screen, TLR/RLR signaling modifier project, cell-based, Sendai virus stimulus, luciferase, 10K MLSCN set (AID 602276;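 active means inhibition at or above 50% at 10 µM; inactive means inhibition below 50%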;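 further: firefly luciferase from ISG56 promoter only with Renilla not read in this screen; 0% = Sendai virus plus DMSO and 100% = medium plus DMSO without virus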); settings: HEK293 RL24 IRF3 luciferase reporter, at 10 µM, stronger effect = higher value
# [8] = inhibitors of poly I:C-induced TLR3 signaling, primary screen, cell-based, poly I:C stimulus, luciferase, 10K MLSCN set (AID 602277); settings: HEK293-TLR3 RL24 IRF3 luciferase reporter, at 10 µM, stronger effect = higher value
SMILES,cell count [1],inhibition [1],inhibition of aggregation [2],nuclei count [2] [%],inhibition [3],nuclei count [3] [%],fluorescence slope [4],NADPH fluorescence slope [5],fluorescence slope [6],inhibition [7],inhibition [8]
CCn1cc(C2=NOC(C(=O)Nc3cc(C)nn3-c3ccccc3)C2)c(C)n1 (stereo not drawn),542,-3.4% (inactive),11.1% (inactive),93.2,-52.6% (inactive),84.5,-0.448 (inactive),9.7e-06 (inactive),0.00533 (inactive),-1.87% (inactive),98.7% (active)
Cc1nc2nc(SCC(=O)NCc3ccco3)nn2c(C)c1Cc1ccccc1,457,1.4% (inactive),-6.7% (inactive),112,-10.5% (inactive),126,-0.353 (inactive),-2.9e-05 (inactive),0.0066 (inactive),-7.73% (inactive),0.532% (inactive)
CCCn1c(N2CCN(CC(=O)NCc3cccs3)CC2)nc2ccccc21,451,-6.7% (inactive),5.2% (inactive),110,-81.5% (inactive),228,-0.437 (inactive),-3.1e-05 (inactive),0.00415 (inactive),21.5% (inactive),28.5% (inactive)
C=CCOC(=O)C(C#N)c1nc2ccccc2nc1N1CCN(Cc2ccccc2)CC1 (stereo not drawn),469,-5.7% (inactive),-12.3% (inactive),94.6,-69.4% (inactive),181,-0.402 (inactive),6.8e-05 (inactive),0.0023 (inactive),10.9% (inactive),18.7% (inactive)
O=C(NC1CCCC1)c1c[nH]c2ccc(F)cc2c1=O,442,-4% (inactive),-14.3% (inactive),118,-16% (inactive),104,-0.266 (inactive),-1.4e-05 (inactive),0.00803 (inactive),-2.78% (inactive),-20.3% (inactive)
COc1ccc(C(=O)NCCn2ccc3ccccc32)cc1,238,7.3% (inactive),25.9% (inactive),104,-36.9% (inactive),95,-0.386 (inactive),-5.6e-06 (inactive),0.008 (inactive),5.56% (inactive),-49.2% (inactive)
CC(C)(C)OC(=O)N1CCCC1C(=O)N1CCCC1C(=O)N1CCCC1C(=O)O (stereo not drawn) (Boc-Pro-Pro-Pro-OH; configuration not given here),302,-6.9% (inactive),4.5% (inactive),49.1,-59.4% (inactive),102,-0.571 (inactive),-4.7e-05 (inactive),0.00689 (inactive),5.97% (inactive),15.3% (inactive)
O=C(CN1C(=O)CCSc2ccccc21)Nc1ccc2c(c1)OCO2,700,-1.6% (inactive),31.4% (inactive),91.2,-215% (inactive),111,-0.474 (inactive),-2.4e-05 (inactive),0.00631 (inactive),12.5% (inactive),23.4% (inactive)
O=c1c2ccccc2nnn1CSc1nc2cc(Cl)ccc2c(=O)n1Cc1ccco1,386,12.2% (inactive),7.5% (inactive),76,-101% (inactive),113,-0.56 (inactive),-5e-05 (inactive),0.00813 (inactive),-18.1% (inactive),-12.2% (inactive)
Cn1nnnc1SCC(=O)NCc1ccco1,467,4.6% (inactive),-7.3% (inactive),133,-60.2% (inactive),172,-0.443 (inactive),0.000107 (inactive),0.00818 (inactive),-10.5% (inactive),-15.1% (inactive)
CCn1c(=O)n(CC(=O)N(C)Cc2ccccc2)c(=O)c2ccccc21,684,-16.4% (inactive),3.2% (inactive),120,65.6% (active),94.4,-0.559 (inactive),-2.3e-05 (inactive),0.00592 (inactive),11.1% (inactive),10.9% (inactive)
C=CCNC(=O)CSc1ccc(Cl)cc1,339,7.4% (inactive),-7.8% (inactive),96,-99.8% (inactive),101,-0.448 (inactive),-0.000358 (inactive),0.00478 (inactive),5.55% (inactive),-3.36% (inactive)
COc1ccccc1CNC(=O)C1CCN(S(=O)(=O)N2CCCCC2)CC1,571,-1.8% (inactive),4.5% (inactive),102,-44.6% (inactive),89.6,-0.426 (inactive),-3.4e-05 (inactive),0.00585 (inactive),14% (inactive),21.7% (inactive)
CCn1cc(C(=O)Nc2cc3c(cc2NC(C)=O)OCCO3)c(=O)c2ccc(C)nc21,315,5.7% (inactive),-17.4% (inactive),114,-39.4% (inactive),115,-0.49 (inactive),-0.000144 (active),0.00463 (inactive),18.1% (inactive),16.9% (inactive)
Cc1cccc(C)c1OCC(=O)Nc1cccc(NC(=O)c2ccco2)c1,464,-9.5% (inactive),23.3% (inactive),87.7,-10.3% (inactive),96.3,-0.447 (inactive),5.1e-06 (inactive),0.00569 (inactive),13.3% (inactive),9.13% (inactive)
O=C(c1cc2ccccc2oc1=O)N1CCSC1c1ccco1 (stereo not drawn),310,5.3% (inactive),3.2% (inactive),102,-24.5% (inactive),112,-0.398 (inactive),-9.8e-05 (inactive),0.00556 (inactive),12.5% (inactive),22% (inactive)
COc1cccc(Oc2ccc(N)cn2)c1,392,-4.4% (inactive),-4.1% (inactive),100,-126% (inactive),114,-0.537 (inactive),-0.000148 (inactive),0.0033 (inactive),-7.7% (inactive),1.94% (inactive)
Cc1nc2cc(NC(=O)N3CC4(C)CC3CC(C)(C)C4)ccc2n1C (stereo not drawn),657,2.1% (inactive),6.5% (inactive),104,11.9% (inactive),105,-0.484 (inactive),-8.2e-05 (inactive),0.00526 (inactive),-4.69% (inactive),16.4% (inactive)
CCOC(=O)N1CCN(c2cc3[nH]c(=S)[nH]c3cc2F)CC1,792,0% (inactive),-5.7% (inactive),104,-135% (inactive),136,-0.525 (inactive),-2.4e-05 (inactive),0.00501 (inactive),17.8% (inactive),20.8% (inactive)
COC(=O)Nc1ccc(S(=O)(=O)N(C)CC(F)(F)C(F)F)cc1,642,-11.1% (inactive),-5.6% (inactive),114,-57.5% (inactive),86.7,-0.568 (inactive),3.2e-05 (inactive),0.00406 (inactive),12% (inactive),13.7% (inactive)
O=C(N1CCCCCC1)N1CCN(C(=O)N2CCOCC2)CC1,437,-13.3% (inactive),7.7% (inactive),99.6,-24.8% (inactive),134,-0.563 (inactive),-1.7e-05 (inactive),0.00574 (inactive),3.08% (inactive),-6.18% (inactive)
COc1ccc(OC)c(C2C3=C(CCCC3=O)Nc3c2c(=O)n(C)c(=O)n3C)c1 (stereo not drawn),508,1.4% (inactive),4.8% (inactive),89.5,-15.1% (inactive),96.3,-0.547 (inactive),-0.000161 (inactive),0.00407 (inactive),4.02% (inactive),0.406% (inactive)
CC(C(=O)N1CCOCC1)N1c2cccc3cccc(c23)S1(=O)=O (stereo not drawn),341,-13.3% (inactive),8.6% (inactive),109,-31.4% (inactive),102,-0.548 (inactive),-2.9e-05 (inactive),0.00313 (inactive),17.3% (inactive),20.6% (inactive)
CC(C)(C)C(=O)Oc1cc(N)n(S(=O)(=O)c2ccccc2)n1,228,-0.3% (inactive),-1.1% (inactive),109,-24.6% (inactive),129,-0.52 (inactive),-5.6e-05 (inactive),0.00539 (inactive),-12% (inactive),-7.53% (inactive)
NC(=O)c1oc2ccc(Cl)cc2c1NC(=O)CN1CCOCC1,436,2.7% (inactive),3.6% (inactive),112,-114% (inactive),123,-0.53 (inactive),-5.2e-05 (inactive),0.00578 (inactive),4.86% (inactive),1.98% (inactive)
Oc1cnc2ccccc2c1CN1CCOCC1,354,0.4% (inactive),-24.9% (inactive),111,-45.2% (inactive),80.9,-0.542 (inactive),-1.4e-05 (inactive),0.0061 (inactive),18% (inactive),10.3% (inactive)
O=C1CN=C(Nc2cccc(C(F)(F)F)c2)N1C1CCCC1,421,4.8% (inactive),-11% (inactive),107,-375% (inactive),149,-0.436 (inactive),-0.000109 (inactive),0.00643 (inactive),-11.3% (inactive),-11.6% (inactive)
CN(Cc1cccs1)c1ncnc2sccc12,549,-11.6% (inactive),-28.3% (inactive),101,-38.6% (inactive),147,-0.456 (inactive),2.8e-05 (inactive),0.00479 (inactive),7.29% (inactive),-37.9% (inactive)
